The values that follow come from article PMC8179362 (Chemical Science, 2021).

In one data set the target is NDM-1 (Klebsiella pneumoniae, UniProt C7C422). Description: Imipenem hydrolysis by purified NDM-1, competitive inhibition model. It counts as biochemical. As to conditions: for Fold more active against NDM-1 than its enantiomer / Fold more potent NDM-1 inhibitor than L-BTZ-1: ratio of Ki values.
Another data set concerns the target IMP-1 (Serratia marcescens, UniProt P52699). Description: Imipenem hydrolysis by purified IMP-1, competitive inhibition model. It counts as biochemical.
The target in the next data set is VIM-2 (Escherichia coli, UniProt Q5U7L7). Put plainly: Imipenem hydrolysis by purified VIM-2, competitive inhibition model. It counts as biochemical.
In data set [1] the target is E. coli cells expressing NDM-1 (Klebsiella pneumoniae, UniProt C7C422). The class given is cell-based.
Data set [2] deals with K. pneumoniae (1.37), NDM. Description: Imipenem MIC, broth microdilution, clinical isolate. Particulars: MMTZ at constant 100 mg/L. It counts as cell-based. In a few lines:
(§1)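 Clinical Enterobacterales isolates producing MBLs. Carbapenem MIC was determined for the carbapenem alone and in the presence of test compound, and the shift in MIC was assessed. Imipenem was the carbapenem for most strains. Morganellaceae strains were tested with meropenem instead, because of their intrinsic reduced susceptibility to imipenem.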
Background: Broth dilution looks for growth in wells or tubes with falling amounts of substance.

The subject of another data set is E. coli (8.68), NDM-1. Described as above. It counts as cell-based. As to conditions: for MIC of imipenem (IMI) + MMTZ: E. coli (8.68), NDM-1, MMTZ at constant 100 mg/L. An outline of the steps: as §1
Data set [3] relates to Enterobacter spp. (42713), IMP. The description is as above. Particulars: for MIC of imipenem (IMI) + MMTZ: Enterobacter spp. (42713), IMP, MMTZ at constant 100 mg/L. It counts as cell-based. An outline of the steps:
as §1

For data set [4], the system named is K. pneumoniae (6907), VIM-2. Described as above. Particulars: MMTZ at constant 100 mg/L. The class given is cell-based. An outline of the steps:
as §1

Data set [5] relates to K. aerogenes (6915), VIM-2. The data set is described as above. It counts as cell-based. Particulars: MMTZ at constant 100 mg/L. In a few lines: as §1
Data set [6] deals with K. pneumoniae (5639), VIM-24. The description is as above. Particulars: MMTZ at constant 100 mg/L. The class given is cell-based. An outline of the steps: as §1
For another data set, the system named is HEK293. Description: Cytotoxicity, MTT assay. The class given is cell-based, human. Particulars: 260, 355 and 530 μM, 24 hs. In general terms: Tetrazolium dyes change colour on reduction, which living cells bring about.
Another data set deals with L929. Put plainly: Cytotoxicity, MTT assay. The class given is cell-based, mouse. As to conditions: 260, 355 and 530 μM, 24 hs.
The subject of a further data set is VERO. Description: Cytotoxicity, MTT assay. The class given is cell-based, African green monkey. As to conditions: 260, 355 and 530 μM, 24 hs.
The subject of data set [7] is clinical isolates producing MBLs. Put plainly: Antimicrobial susceptibility testing, statements on the whole panel. It counts as cell-based. Particulars: MMTZ at constant 100 mg/L, Enterobacterales clinical isolates. An outline of the steps: as §1
Data set [8] can be described thus: Chemical stability in PBS. Particulars: PBS pH 7.2, 27 °C. The class given is physicochemical.
Data set [9] concerns P. mirabilis (UNC KPC 170), IMP. Put plainly: Carbapenem. As to conditions: tested using meropenem (footnote a). It counts as cell-based. In a few lines:
as §1

The test system of data set [10] is K. pneumoniae (LC 82), IMP-13. Put plainly: Imipenem MIC, broth microdilution, clinical isolate. The class given is cell-based. Particulars: MMTZ at constant 100 mg/L. In a few lines: as §1

Structures are written as SMILES.

IMP-1, sequence (P52699 19-246, looked up, species assumed): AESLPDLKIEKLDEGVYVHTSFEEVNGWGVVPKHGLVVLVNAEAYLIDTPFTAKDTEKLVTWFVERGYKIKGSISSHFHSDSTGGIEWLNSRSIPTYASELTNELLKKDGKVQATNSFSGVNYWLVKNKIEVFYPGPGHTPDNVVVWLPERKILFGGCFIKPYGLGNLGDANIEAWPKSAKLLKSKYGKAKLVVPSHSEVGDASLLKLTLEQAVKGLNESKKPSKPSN
NDM-1, sequence (C7C422 29-270, looked up, species assumed): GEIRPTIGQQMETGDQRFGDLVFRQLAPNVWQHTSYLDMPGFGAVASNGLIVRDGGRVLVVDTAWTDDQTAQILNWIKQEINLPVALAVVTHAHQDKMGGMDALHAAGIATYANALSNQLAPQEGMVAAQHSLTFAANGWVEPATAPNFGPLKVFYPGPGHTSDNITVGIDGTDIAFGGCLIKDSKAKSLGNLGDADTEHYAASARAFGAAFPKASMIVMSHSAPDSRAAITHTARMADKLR
E. coli cells expressing NDM-1, sequence (C7C422 29-270, looked up): as the sequence (C7C422 29-270, looked up, species assumed) above

Take `CCOC(=O)[C@@]1(CS)N[C@@H](C(=O)O)CS1` [D-anti-1a, (2R,4S)-2-(ethoxycarbonyl)-2-(mercaptomethyl)thiazolidine-4-carboxylic acid]: the figures for the Ki at NDM-1, at IMP-1 and on VIM-2 were 2500 ± 500 nM, 1300 ± 100 nM and 390 ± 40 nM, respectively. Moreover, the half-inhibitory concentration (IC50) in data set [1] amounted to 64000 ± 5000 nM. The “MIC of imipenem (IMI) + MMTZ” value was found to be 8 µg/mL in data set [2]; 16 µg/mL with E. coli (8.68), NDM-1; 8 µg/mL in data set [3]; 2 µg/mL in data set [4]; 2 µg/mL in [5]; 4 µg/mL in data set [6]. The “Cytotoxicity (cell viability)” value with HEK293, with L929 and with VERO was “induced a decline in cell viability percentages in almost all conditions” in each case.

For `CCOC(=O)[C@@]1(CS)N[C@@H](C(=O)O)C(C)(C)S1` [D-anti-1b, (2R,4S)-2-(Ethoxycarbonyl)-2-(mercaptomethyl)-5,5-dimethylthiazolidine-4-carboxylic acid], the Ki on NDM-1 was determined as 3100 ± 300 nM; on IMP-1, 930 ± 80 nM; at VIM-2 it was 900 ± 100 nM. Moreover, inhibition in data set [1] was half-maximal at 210000 ± 10000 nM (IC50). Further, the “MIC of imipenem (IMI) + MMTZ” value in [2] amounted to 8 µg/mL; with E. coli (8.68), NDM-1 it was 16 µg/mL; in [3], 8 µg/mL; in data set [4] it was 1 µg/mL; in data set [5], 2 µg/mL; in [6] it was 1 µg/mL. Moreover, the “Reduction in MIC values of imipenem” value in data set [7] is “up to 16 fold”. Moreover, the “Degradation in PBS by LCMS” value in [8] (6 h) is “did not hydrolyse to penicillamine and the main degradation product was the disulphide derivative”. Moreover, the “Intact MMTZ remaining” value in [8] (after 6 hours) amounted to 88%.

As for `CCOC(=O)[C@]1(CS)N[C@@H](C(=O)O)C(C)(C)S1` [D-syn-1b, (2S,4S)-2-(Ethoxycarbonyl)-2-(mercaptomethyl)-5,5-dimethylthiazolidine-4-carboxylic acid], at NDM-1, the “Fold more active against NDM-1 than its enantiomer” value came to 13 fold. Moreover, at NDM-1, the “Fold more potent NDM-1 inhibitor than L-BTZ-1” value is reported as 12 fold. The inhibition constant Ki at IMP-1 came out at 2000 ± 200 nM; at VIM-2, 1900 ± 100 nM. Besides, the “MIC of imipenem (IMI) + MMTZ” value worked out at 8 µg/mL in [2]; 32 µg/mL in the data set with E. coli (8.68), NDM-1; 8 µg/mL in [3]; 4 µg/mL in data set [4]; 4 µg/mL in [5]; 8 µg/mL in [6].

In the case of `C[C@@H](O)[C@H]1C(=O)N2C(C(=O)O)=C(SCCN=CN)C[C@H]12` [IMI, imipenem, reference compound], the MIC stood at 64 µg/mL in the data set on E. coli (8.68), NDM-1 (Escherichia coli, read-out: MIC of imipenem (IMI) alone) and 16 µg/mL in [3] (Enterobacter, read-out: MIC of imipenem (IMI) alone). The “MIC of carbapenem alone (column IMI)” value in data set [9] came out at 16 µg/mL.

With `CCOC(=O)[C@]1(CS)N[C@H](C(=O)O)CS1` [L-anti-1a, (2S,4R)-2-(ethoxycarbonyl)-2-(mercaptomethyl)thiazolidine-4-carboxylic acid], the results for the Ki at NDM-1, at IMP-1 and at VIM-2 were 5200 ± 700 nM, 1000 ± 200 nM and 380 ± 50 nM, respectively. In addition, in data set [1], the midpoint of inhibition, the IC50, lay at 54000 ± 4000 nM. The “MIC of imipenem (IMI) + MMTZ” value in [2] came to 8 µg/mL; in [10], 0.5 µg/mL; in data set [3], 16 µg/mL; in [4], 2 µg/mL; in data set [5], 4 µg/mL; in [6] it was 8 µg/mL. The “Cytotoxicity (cell viability)” value in the data set with HEK293 is recorded as “more selectively toxic towards the HEK293 cell line”.

`CCOC(=O)[C@]1(CS)N[C@H](C(=O)O)C(C)(C)S1` [L-anti-1b, (2S,4R)-2-(Ethoxycarbonyl)-2-(mercaptomethyl)-5,5-dimethylthiazolidine-4-carboxylic acid]: the Ki on NDM-1 was 440 ± 60 nM; at IMP-1, 460 ± 50 nM; on VIM-2 it was 750 ± 90 nM. Further, the “Fold more active against NDM-1 than its enantiomer” value at NDM-1 was determined as 7 fold. Also, the “Fold more potent NDM-1 inhibitor than L-BTZ-1” value at NDM-1 came out at 12 fold. The compound also displayed a 50% inhibitory concentration (IC50) in data set [1] of 160000 ± 10000 nM. For the same compound, the “MIC of imipenem (IMI) + MMTZ” value was determined as 8 µg/mL in data set [2]; 16 µg/mL with E. coli (8.68), NDM-1; 8 µg/mL in [3]; 1 µg/mL in data set [4]; 2 µg/mL in data set [5]; 4 µg/mL in data set [6].

Consider `CCOC(=O)[C@@]1(CS)N[C@H](C(=O)O)C(C)(C)S1` [L-syn-1b, (2R,4R)-2-(Ethoxycarbonyl)-2-(mercaptomethyl)-5,5-dimethylthiazolidine-4-carboxylic acid], for which the values for the inhibition constant Ki at NDM-1, at IMP-1 and at VIM-2 were 8000 ± 1000 nM, 6000 ± 600 nM and 3600 ± 400 nM, respectively. The compound further showed an IC50 in [1] of 230000 ± 30000 nM. In addition, the “MIC of imipenem (IMI) + MMTZ” value worked out at 32 µg/mL in the data set on E. coli (8.68), NDM-1; 1 µg/mL in [10]; 16 µg/mL in data set [3]; 4 µg/mL in data set [4]; 4 µg/mL in [5]; 8 µg/mL in [6].

For orientation: Ki means the equilibrium dissociation constant of an inhibitor or competing ligand from its target. By IC50 is commonly meant the midpoint of a concentration-inhibition curve. High values mean weaker potency, low ones greater potency. Usually MIC stands for the lowest concentration found to suppress growth.
